An excerpt weighted towards active compounds, which were near 3.2% of everything screened.
PRMT1 FP inh: PRMT1 (human) inhibition, primary screen | recombinant PRMT1, activity-based probe fluorescence polarization | Q99873 | inhibition, % at 2.79 µM | 370,000 tested, 1.3% active;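 active = inhibition above about 21% made by adding two undisclosed values, limit read from the data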
Target sequence (Q99873 whole entry, looked up): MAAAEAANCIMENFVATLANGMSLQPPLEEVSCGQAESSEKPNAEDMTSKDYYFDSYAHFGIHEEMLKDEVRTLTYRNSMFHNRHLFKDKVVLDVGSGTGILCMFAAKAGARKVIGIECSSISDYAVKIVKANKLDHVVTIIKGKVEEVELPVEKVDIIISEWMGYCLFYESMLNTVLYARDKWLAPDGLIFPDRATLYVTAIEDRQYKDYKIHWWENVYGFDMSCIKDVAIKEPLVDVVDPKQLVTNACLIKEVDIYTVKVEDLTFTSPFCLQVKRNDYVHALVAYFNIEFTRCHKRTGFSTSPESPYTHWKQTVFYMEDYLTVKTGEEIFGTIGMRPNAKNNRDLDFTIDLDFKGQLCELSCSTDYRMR
LEDGF integ inh: blocks HIV-1 LEDGF/p75-dependent DNA integration. TR-FRET IN-LEDGF/p75 DNA integration, Eu/Cy5. inhibition, % at 3.7 µM. 370,000 tested, 0.64% active. AID 743269;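 active = inhibition above the screen-wide mean plus 3 SD, cut at about 13% in these data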;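 note: signal is the Cy5 over europium emission ratio at 671 and 618 nm; 0% = plate median of compound wells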
DAGLB inhibitor: blocks human DAGLB lipase activity | AID 504411 | HEK293T DAGLB membrane lysate, EnzChek fluorogenic substrate | Q8NCG7 | inhibition, % at 5.17 µM | 340,000 tested, 0.059% active; in the data active = inhibition above about 34%;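 note: 0% = enzyme with vehicle and 100% = wells lacking enzyme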
rCAG binder: r(CAG) repeat RNA binding; inhibition, % at 3 µM; AID 651821; 370,000 tested, 1.3% active; TO-PRO-1 dye displacement fluorescence;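 active = inhibition above the plate cutoff, the mean of all test compounds on that plate plus 3 SD, cut at about 35% in these data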;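 note: 0% = DMSO alone and 100% = 100 µM mitoxantrone as full dye displacement; higher means more dye released from RNA so lower well fluorescence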
HTRA1 inhibitor: blocks human HTRA1 serine peptidase; Q92743; recombinant HTRA1, FP-rhodamine activity-based probe, fluorescence polarization; inhibition, % at 5.96 µM; 340,000 tested, 0.5% active; in the data active = inhibition above about 36%;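 note: 0% = enzyme with DMSO and 100% = wells lacking enzyme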
mABHD4 FP: inhibitors of mouse ABHD4 | 370,000 tested, 0.54% active | purified mABHD4, FP-Rh probe fluorescence polarization | Q8VD66 | inhibition, % at 8.92 µM;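 active = inhibition exceeding the mean over every tested compound plus 3 SD, cut at about 30% in these data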;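 note: 0% = plate median of compound wells and 100% = S159A mutant with DMSO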
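Assay system: mABHD4 protein; medium: HEPES pH 7.0, NaCl, Pluronic buffer; dosing: 8.92 µM, single dose; schedule: 45 min + 60 min at 25 °C; signal: FP readout, ex 525 nm / em 598 nm; read-out: normalized percent inhibition of probe labeling; repeats: single replicate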
rCAG binder conf: r(CAG) RNA repeat binding, confirmation; inhibition, % at 3 µM; shares compounds with rCAG binder; TO-PRO-1 dye displacement fluorescence; AID 652065; 4,300 tested, 70% active;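 active = inhibition above a per-plate cutoff, the mean inhibition of sample wells plus 3 SD, cut at about 35% in these data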;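 note: loss of TO-PRO-1 fluorescence as compound displaces dye from 1x1 AA loop RNA; 0% = DMSO only wells and 100% = 100 µM mitoxantrone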
DNA CAG counter: disrupts DNA CAG TO-PRO-1 complex, flagging rCAG hits; inhibition, % at 3 µM; d(CAG) DNA oligo TO-PRO-1 dye displacement, fluorescence; shares compounds with rCAG binder; AID 652068; 4,300 tested, 94% active;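 active = inhibition above its plate's cutoff, the mean test-well inhibition plus 3 SD, cut at about 4.8% in these data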;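 note: 0% = DNA dye mix with DMSO and 100% = 100 µM mitoxantrone; hits displace the dye from DNA and so lower well fluorescence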
* hit, by the source's call; x = no result shown.

SMILES	PRMT1 FP inh	LEDGF integ inh	DAGLB inhibitor	rCAG binder	HTRA1 inhibitor	mABHD4 FP	rCAG binder conf	DNA CAG counter
COC(=O)[C@H](CC(C)C)NC(=O)NCCCc1ccccc1	1.6	-0.5	1.6	47.8*	16.6	-3.3	1.0	-1.9
O=S(=O)(Nc1nc2ccccc2nc1NCC1CCCO1)c1cccc(Cl)c1 (configuration not stated)	0.1	-0.6	0.8	53.7*	6.7	2.4	40.3*	10.5*
COc1ccccc1/C=C/C=C1N=C(/C=C/c2ccc(Cl)cc2)OC/1=O	-0.2	1.3	6.4	54.4*	-20.6	20.2	37.4*	10.1*
COc1ccccc1C(=O)COC(=O)Cn1[nH]c(=O)c2ccccc2c1=O	-0.4	1.9	0.6	2.7	-5.7	1.2	x	x
Cc1ccc(C)c(NC(=O)CSc2nc(N)c(NC(=O)c3cccs3)c(=O)[nH]2)c1	3.6	0.7	-0.7	2.7	-2.8	1.3	x	x
O=C(CSCc1ccccc1)Nc1cccc(C(=O)Nc2ccccc2C(=O)O)c1	-0.3	2.2	3.0	71.7*	-21.5	-21.0	55.1*	17.6*
CC(=O)Nc1cccc(NC(=O)CS(=O)(=O)c2cn(CC(=O)N3CCCC3)c3ccccc23)c1	1.7	-0.2	-2.1	2.3	-2.4	2.3	x	x
COC(=O)c1c(NC(=O)COC(=O)CNC(=O)C2CCCCC2)sc(C)c1C	4.9	-2.1	-0.8	4.1	4.0	6.2	x	x
COc1cccc(-n2c(-c3cccc(S(=O)(=O)N(C)C)c3)n[nH]c2=S)c1	-3.3	-2.6	-0.7	5.7	-0.8	-0.4	x	x
CN(c1ccccc1)c1ncccn1	-3.5	2.2	x	0.7	x	-2.5	x	x
COc1cc(/C=C2/SC(=S)N(Cc3ccccc3)C2=O)ccc1OCC(=O)O	2.9	4.5	3.9	71.8*	-58.8	-13.8	86.5*	54.6*
CC1(c2ccccc2)CC(=O)N(c2ccc(NC(=O)c3ccccn3)cc2Cl)C1=O (configuration not stated)	2.3	-0.5	x	x	x	-4.7	x	x
Cc1c(Cl)cccc1NC(=O)CSCC(N)=O	2.0	-1.5	-1.6	-1.2	-11.1	2.6	x	x
COc1ccc(NC(=O)CN2C(=O)c3ccccc3S2(=O)=O)cc1S(=O)(=O)N1CCOCC1	11.0	0.9	-0.7	-0.6	6.6	-1.9	x	x
Cc1ccc(Nc2nc(Cl)c(C=O)s2)cc1Cl	0.4	-1.3	-0.9	42.8*	-35.6	-11.9	20.2	12.2*
O=C(Nc1ccc(S(=O)(=O)Nc2nccs2)cc1)c1ccc(F)c(S(=O)(=O)N2CCOCC2)c1	0.9	-6.0	0.8	45.0*	-2.6	-5.8	37.2*	16.4*
COCCn1c(=NC(=O)c2cc(-c3cccs3)nc3ccccc23)sc2cc(S(N)(=O)=O)ccc21	-1.8	2.1	0.5	35.9*	-139.3	-113.0	39.1*	18.9*
CCN1C(=O)[C@H]2[C@@H](c3ccc(-c4ccc(F)cc4)cc3)N[C@@](CC(C)C)(C(=O)OC)[C@H]2C1=O	3.5	-0.9	-2.4	0.1	-11.6	-0.4	x	x
O=C(/C=C/c1ccc(Cl)cc1Cl)c1ccc[nH]1	-1.5	1.6	-3.1	8.5	-19.1	-17.7	x	x
O=S(=O)(Nc1ccc(Cl)cc1NS(=O)(=O)c1ccccc1)c1ccccc1	2.3	10.2	29.4	80.5*	0.7	12.2	72.8*	37.7*
CN(Cc1ccccc1)C(=O)COc1ccc(-c2nnco2)cc1	-3.4	-0.7	-1.2	0.6	-2.6	3.9	x	x
Cc1sc2ncnc(N/N=C/c3ccc(O)cc3)c2c1C	-5.7	-2.8	0.4	8.5	19.6	17.8	x	x
COc1cc(/C=N/Nc2nc(C)nc3c2cnn3-c2ccccc2)ccc1O	10.9	0.3	3.6	40.9*	4.3	5.0	27.2	9.7*
COc1cccc(C2C(C(=O)OC(C)C)=C(C)N=c3s/c(=C\c4ccc(C(=O)O)cc4)c(=O)n32)c1 (configuration not stated)	8.3	-2.0	0.7	18.8	-5.8	-1.6	x	x

Assay outcomes (PubChem)
